T cruzi growth = T. cruzi intracellular proliferation inhibitors, primary screen, cell-based, beta-gal Tulahuen parasites, NIH3T3 host, luminescence | inhibition, % at 8.34 µM | T. cruzi beta-gal in NIH3T3, GalScreen luminescence, 90 h | 77,000 compounds, 5.9% hits;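 active means mean inhibition above about 93%, with at least 55% of replicates each passing it, limit read from the data, passing the limit was not always enough; inconclusive means only one of those two conditions holds; inactive means neither condition holds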
IDH1 mut inh = inhibitors of IDH1 R132H reductase, primary screen, biochemical, plate reader, single point | AID 624101, 2012 | diaphorase/resazurin fluorescence, 60 min | 70,000 compounds, 0.18% hits | inhibition, % at 10 µM; in the data active means inhibition above about 34%; inconclusive means no clear call, values can overlap the other calls; inactive means below about 11%;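 further: 0% = DMSO and 100% = no enzyme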
Pf Dd2 growth = P. falciparum Dd2 growth inhibitors, primary screen, SYBR Green fluorescence, single dose replicates | 72 h; hits give low values | activity change, % at 10 µM | AID 1159554, 2015 | 94,000 compounds, 2.3% hits; in the data active means activity change below about -80%; inconclusive means no clear call, values can overlap the other calls
KDM4C inh = inhibitors of GASC-1 (KDM4C) histone demethylase, primary screen, biochemical, single concentration HTS; Lysine-specific demethylase 4C (Homo sapiens), Q9H3R0; GST-KDM4C 2-372, H3K9me3 peptide, LANCE TR-FRET; inhibition, % at 12.5 µM; 96,000 compounds, 0.15% hits; AID 720574, 2013;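 active means mean replicate inhibition above about 25%, with at least 55% of replicates also reaching it, limit read from the data, passing the limit was not always enough; inconclusive means only one of those two conditions met; inactive means neither condition met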
Target sequence (Q9H3R0 2-372 limits assumed): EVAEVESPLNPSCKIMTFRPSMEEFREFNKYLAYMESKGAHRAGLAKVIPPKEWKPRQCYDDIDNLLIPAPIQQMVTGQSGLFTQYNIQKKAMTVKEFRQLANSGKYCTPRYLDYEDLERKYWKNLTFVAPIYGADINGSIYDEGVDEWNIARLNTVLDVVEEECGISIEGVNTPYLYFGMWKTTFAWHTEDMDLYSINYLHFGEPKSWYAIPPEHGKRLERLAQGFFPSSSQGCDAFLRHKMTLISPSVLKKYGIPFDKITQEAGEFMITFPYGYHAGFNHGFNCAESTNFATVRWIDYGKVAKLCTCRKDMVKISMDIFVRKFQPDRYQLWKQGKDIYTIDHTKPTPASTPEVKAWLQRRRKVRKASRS
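System: N-terminal GST-fused human GASC-1 (KDM4C) fragment, residues 2-372; amount: enzyme final amount 10 nM; incubation: reaction 30 min RT, detection step 1 h RT; medium: HEPES buffer, pH 7.5, plus ascorbate; technique: LANCE TR-FRET, Eu antibody, ULight-streptavidin, EDTA, ex 340 nm, em 618/671 nm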
* = called active by the depositor; ? = inconclusive; . = no result shown; ! = not confirmed by another sample. Compounds with a hit are over-represented: about 5.9% of the library has one in this group of screens.

SMILES | T cruzi growth | IDH1 mut inh | Pf Dd2 growth | KDM4C inh
COc1cccc(-c2ccc3c(c2)O[C@@H](CN(C)C(=O)C2CC2)[C@H](C)CN([C@@H](C)CO)S3(=O)=O)c1 | 72 | . | -54 | -2
N#Cc1ccc(-c2ccc([C@H]3[C@@H](CO)N4C(=O)CN(C(=O)Cc5ccccc5)C[C@@H]34)cc2)cc1 | . | . | -85* | -2
CN(C)c1ccc2c(c1)[C@@H]1C[C@H](CC(=O)N3CCCCC3)O[C@H](CO)[C@@H]1O2 | . | . | 30 | 46*
Cc1ccc(-c2ccc3c(c2)O[C@H](CN(C)C(=O)C2CCC2)[C@@H](C)CN([C@H](C)CO)S3(=O)=O)cc1 | 57 | . | -44 | -1
C[C@@H]1CCCCO[C@@H](CN(C)C(=O)Nc2cccc3ccccc23)[C@@H](C)CN([C@@H](C)CO)C(=O)c2cc(NC(=O)Cc3ccccc3)ccc2O1 | . | -1 | -92* | 0
Cc1ccc(-c2ccc3c(c2)O[C@H](CN(C)C(=O)C2CCC2)[C@H](C)CN([C@H](C)CO)S3(=O)=O)cc1 | 87 | 1 | -26 | -1
C[C@H](CO)N1C[C@H](C)[C@@H](CN(C)Cc2cccnc2)Oc2cc(/C=C/c3ccccc3)ccc2S1(=O)=O | . | . | -89* | 9
CC(=O)c1cccc(N(CC(=O)Nc2ccccc2C)S(C)(=O)=O)c1 | . | 0 | . | .
O=C(O)[C@H]1[C@H](CO)[C@H]2Cn3c(ccc(/C=C/c4ccccc4)c3=O)[C@H]2N1C(=O)c1cnccn1 | 7 | . | . | -3
COc1ccc2c3c(n(C)c2c1)[C@H](CO)NCC31CCN(Cc2ccc(-c3ccccn3)cc2)CC1 | . | . | -88* | -1
C[C@@H]1CN([C@H](C)CO)S(=O)(=O)c2ccc(-c3ccncc3)cc2O[C@H]1CN(C)C | 24 | 2 | 25 | 4
C[C@H](CO)N1C[C@H](C)[C@@H](CN(C)S(=O)(=O)c2ccc(C(F)(F)F)cc2)OCc2ccccc2-c2c(n(C)c3ccccc23)C1=O | . | . | -90* | -1
COc1ccc(S(=O)(=O)N(C)C[C@@H]2OCCCC[C@@H](C)Oc3ccc(NC(=O)Nc4ccccc4)cc3C(=O)N([C@@H](C)CO)C[C@@H]2C)cc1 | 74 | -1 | -83* | 0
C[C@@H](NC(=O)C[C@@H]1C=C[C@H](NC(=O)C2CCOCC2)[C@H](CO)O1)c1ccccc1 | 18 | 0 | -4 | 1
CN(C)CC(=O)N1[C@H](C(=O)NC2CCC2)[C@@H](CO)[C@@H]2Cn3c(ccc(-c4cccc(F)c4)c3=O)[C@@H]21 | 35 | . | 7 | 3
COc1ccc(S(=O)(=O)N2CCCCN3[C@@H](CO)[C@H](c4ccc(-c5cccnc5)cc4)[C@@H]3C2)cc1 | 79 | . | -23 | -1
C[C@@H]1CCCCO[C@@H](CN(C)C(=O)Nc2cccc3ccccc23)[C@H](C)CN([C@H](C)CO)C(=O)c2cc(NC(=O)c3ccncc3)ccc2O1 | 60 | . | -85* | -3
CSc1ccccc1NC(=O)CN(C)S(=O)(=O)c1ccc(C)cc1 | . | 0 | . | .
COc1ccc(S(=O)(=O)N(C)C[C@@H]2OCCCC[C@@H](C)Oc3ccc(NC(=O)Nc4ccc5c(c4)OCO5)cc3C(=O)N([C@@H](C)CO)C[C@@H]2C)cc1 | 75 | . | -88* | 1
COc1ccc2c3c(n(C)c2c1)[C@H](CO)N(C(=O)C1CCC1)CC31CCN(C(=O)CN(C)C)CC1 | . | . | -82* | 0
N#Cc1ccccc1NC(=O)COc1ccc(Cl)cc1Cl | . | 0 | . | .
C[C@H](CO)N1C[C@H](C)[C@H](CN(C)C(=O)c2ccc(F)cc2)OCc2ccccc2-c2c(n(C)c3ccccc23)C1=O | 60 | 0 | -86* | -2
C[C@H]1CN([C@@H](C)CO)C(=O)c2cc(NC(=O)Cc3cn(C)c4ccccc34)ccc2O[C@H]1CN(C)S(=O)(=O)c1ccccc1 | 80 | -40 | -91* | .
COCC(=O)N1[C@H](C#N)[C@H](c2ccc(C#CCC3CCCC3)cc2)[C@H]1CO | 88 | . | 8 | -3
Cc1nnc(SCC(=O)NCC2CCCO2)s1 (configuration not stated) | . | 0 | . | .
SMILES | T cruzi growth | IDH1 mut inh | Pf Dd2 growth | KDM4C inh
Cc1ccc(S(=O)(=O)N(C)C[C@H]2Oc3cc(C#Cc4ccncc4)ccc3S(=O)(=O)N([C@H](C)CO)C[C@@H]2C)cc1 | 45 | 0 | -81* | -18
C[C@H](CO)N1C[C@H](C)[C@H](CN(C)S(C)(=O)=O)Oc2c(NC(=O)CCCCCC(=O)Nc3ccccc3N)cccc2C1=O | . | . | 28 | 2
CO[C@@H]1CN(C)C(=O)c2ccc(NC(=O)Nc3ccccc3F)cc2OC[C@@H](C)N(CC2CC2)C[C@H]1C | 72 | 0 | -88* | 0
C[C@H](CO)N1C[C@H](C)[C@@H](CN(C)Cc2ccc(C(F)(F)F)cc2)OCCCC[C@H](C)Oc2ccc(NC(=O)Nc3ccc4c(c3)OCO4)cc2C1=O | 80 | 0 | 21 | -2
COc1ccc2c3c(n(C)c2c1)[C@@H](CO)N(C(=O)c1ccc(F)cc1)CC31CCN(C(=O)c2ccc(F)cc2)CC1 | . | . | -86* | 0
CC(C)c1ccc(NC(=O)Cn2cc([N+](=O)[O-])cn2)cc1 | . | 0 | . | .
C[C@@H]1CN([C@H](C)CO)C(=O)c2c(c3ccccc3n2C)-c2ccccc2CO[C@H]1CN(C)S(=O)(=O)c1ccc(Cl)cc1 | 91 | -2 | -84* | -2
Cc1ncc(CO)c(/C=N/NC(=O)CCCCCC(=O)Nc2ccccc2O)c1O | . | 0 | . | .
CO[C@@H]1CN(C)C(=O)c2cc(NC(=O)c3ccc(-c4ccccc4)cc3)ccc2OC[C@@H](C)NC[C@@H]1C | . | 0 | -97* | -2
CN(C)CC#Cc1ccc([C@H]2[C@@H](CO)N3CCCCN(C(=O)C4CC4)C[C@@H]23)cc1 | 49 | . | 14 | .
C/C=C/c1ccc([C@@H]2[C@H](CO)N3CCCCN(C(=O)Nc4ccc(OC)cc4)C[C@@H]23)cc1 | 61 | . | -24 | -3
COCC(=O)N1CC2(C1)CN(Cc1ccccn1)[C@@H](CO)c1[nH]c3cc(OC)ccc3c12 | . | . | -82* | -2
N#C[C@@H]1[C@H](c2ccc(C3=CCCCC3)cc2)[C@H](CO)N1C(=O)NC1CCCC1 | . | . | -83* | -1
O=C(Nc1ccccc1C(=O)NCc1ccco1)c1ccccc1I | . | 0 | . | .
O=C(C[C@@H]1CC[C@@H]2[C@H](COC[C@@H](O)CN2C(=O)c2ccccc2F)O1)NCc1ccc(-c2ccccc2)cc1 | . | . | -86* | 1
CC(=O)C(C#N)C(=O)Nc1cc(Br)ccc1Br (configuration not stated) | . | 0 | . | .
Cc1ccc(S(=O)(=O)N2C[C@@H]3N[C@H](C2)C3c2ccc(-c3ccncc3)cc2)cc1 (some centres not stated) | . | . | -81*! | 1
O=C(CSc1ncnc2scc(-c3ccc(Br)cc3)c12)Nc1ccccc1 | . | -1 | . | .
Cn1c(SCC(=O)Nc2ccc(Br)cc2)nnc1-c1ccccn1 | . | 1 | . | .
Cc1cc(C)c2oc(-c3ccc(NC(=O)COc4ccc([N+](=O)[O-])cc4)cc3)nc2c1 | . | 0 | . | .
C[C@@H]1CCCCO[C@@H](CN(C)C(=O)Nc2ccc(C(F)(F)F)cc2)[C@@H](C)CN([C@H](C)CO)C(=O)c2cc(NS(=O)(=O)c3ccc(Cl)cc3)ccc2O1 | 88 | . | -19 | .
Cc1ccccc1S(=O)(=O)N1CCCCN2[C@H](CO)[C@@H](c3ccc(C#CCN(C)C)cc3)[C@@H]2C1 | 30 | . | -17 | 3
COc1ccc2c3c([nH]c2c1)[C@H](CO)N(C(=O)Nc1ccc(F)cc1)CC31CCN(S(=O)(=O)c2cccc(C)c2)CC1 | . | . | -83* | 1
